Assay results reported in publication PMC8148061 (Acta Pharmaceutica Sinica. B, 2020).
Like-named read-outs stand apart in the source and are kept apart here.

Key:
[1] = target: Bcr-Abl^T315I (Homo sapiens, UniProt P00519+P11274, T315I); assay: Western blot degradation study in Ba/F3 cells expressed Bcr-Abl^T315I; type: cell-based; details: 24 h treatment, Western blot
[2] = system: K562; assay: Antiproliferation cell assay; type: cell-based, human; details: read-out: Cellular inhibition IC50 K562
Method in brief: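 K562 (ATCC) cells were grown in RPMI-1640 with 10% FBS, penicillin, streptomycin and 2 mmol/L glutamine at 37 °C in humidified CO2. Log-phase cells were seeded at ~3000/well, rested overnight, then exposed to test compound or vehicle for 72 h (10 mmol/L DMSO stocks). CCK-8 was read as OD450−OD650, with viability normalised to no-cell blank and vehicle wells. IC50 came from concentration–response curve fitting, mean ± SD.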

[3] = system: Ba/F3 Bcr-Abl^WT; assay: Antiproliferation cell assay; type: cell-based; details: read-out: Cellular inhibition IC50 Ba/F3 Bcr-Abl^WT
[4] = system: Ba/F3 Bcr-Abl^T315I; assay: Antiproliferation cell assay; type: cell-based; details: read-out: Cellular inhibition IC50 Ba/F3 Bcr-Abl^T315I

Molecule	DR against Ba/F3 Bcr-Abl^T315I (%) 100 nmol/L [1]	DR against Ba/F3 Bcr-Abl^T315I (%) 300 nmol/L [1]	IC50 ([2]; Homo sapiens, K562, 72 h)	IC50 ([3]; Mus musculus, BaF3, 72 h)	IC50 ([4]; Mus musculus, BaF3, 72 h)	IC50 ([2]; 72 h, CCK-8, mean ± SD)	IC50 ([3]; 72 h, CCK-8, mean ± SD)	IC50 ([4]; 72 h, CCK-8, mean ± SD)
Cc1ccc(C(=O)Nc2ccc(CN3CCN(CCCCCCCCCCC(=O)Nc4cccc5c4C(=O)N(C4CCC(=O)NC4=O)C5=O)CC3)c(C(F)(F)F)c2)cc1C#Cc1cnc2[nH]ncc2c1 (stereo not drawn) [7q, 3-((1H-Pyrazolo[3,4-b]pyridin-5-yl)ethynyl)-N-(4-((4-(11-((2-(2,6-dioxopiperidin-3-yl)-1,3-dioxoisoindolin-4-yl)amino)-11-oxoundecyl)piperazin-1-yl)methyl)-3-(trifluoromethyl)phenyl)-4-methylbenzamide]	5.33%	14.25%	46.4 ± 21.2 nM	36.1 ± 0.9 nM	70.1 ± 34.3 nM			
Cc1ccc(C(=O)Nc2ccc(CN3CCN(CCCCCCCCCCCCCCC(=O)Nc4cccc5c4C(=O)N(C4CCC(=O)NC4=O)C5=O)CC3)c(C(F)(F)F)c2)cc1C#Cc1cnc2[nH]ncc2c1 (stereo not drawn) [7t, 3-((1H-Pyrazolo[3,4-b]pyridin-5-yl)ethynyl)-N-(4-((4-(15-((2-(2,6-dioxopiperidin-3-yl)-1,3-dioxoisoindolin-4-yl)amino)-15-oxopentadecyl)piperazin-1-yl)methyl)-3-(trifluoromethyl)phenyl)-4-methylbenzamide]	13.75%	28.73%	190 ± 26.6 nM	363.7 ± 2.4 nM	399 ± 248 nM			
Cc1ccc(C(=O)Nc2ccc(CN3CCN(CCOCCOCCNC(=O)[C@H](CC(C)C)NC(=O)[C@@H](O)[C@H](N)Cc4ccccc4)CC3)c(C(F)(F)F)c2)cc1C#Cc1cnc2[nH]ncc2c1 [7e, 3-((1H-Pyrazolo[3,4-b]pyridin-5-yl)ethynyl)-N-(4-((4-((11S,14S,15R)-15-amino-14-hydroxy-11-isobutyl-10,13-dioxo-16-phenyl-3,6-dioxa-9,12-diazahexadecyl)piperazin-1-yl)methyl)-3-(trifluoromethyl)phenyl)-4-methylbenzamide]	−14.92%	11.17%	58.6 ± 11.4 nM	240 ± 75.4 nM	2310 ± 424 nM			
3-((1H-Pyrazolo[3,4-b]pyridin-5-yl)ethynyl)-N-(4-((4-(13-((2-(2,6-dioxopiperidin-3-yl)-1,3-dioxoisoindolin-4-yl)amino)-13-oxotridecyl)piperazin-1-yl)methyl)-3-(trifluoromethyl)phenyl)-4-methylbenzamide [7s]	−7.20%	45.61%				57.8 ± 19.5 nM	61 ± 1.7 nM	114 ± 29.9 nM
Cc1ccc(C(=O)Nc2ccc(CN3CCN(CCOCCOCCC(=O)Nc4cccc5c4CN(C4CCC(=O)NC4=O)C5=O)CC3)c(C(F)(F)F)c2)cc1C#Cc1cnc2[nH]ncc2c1 (stereo not drawn) [7b, 3-((1H-Pyrazolo[3,4-b]pyridin-5-yl)ethynyl)-N-(4-((4-(2-(2-(3-((2-(2,6-dioxopiperidin-3-yl)-1-oxoisoindolin-4-yl)amino)-3-oxopropoxy)ethoxy)ethyl)piperazin-1-yl)methyl)-3-(trifluoromethyl)phenyl)-4-methylbenzamide]	−9.18%	−4.21%	4 ± 0.6 nM	65.3 ± 30.2 nM	287 ± 23 nM			
Cc1ccc(C(=O)Nc2ccc(CN3CCN(CCOCCOCCOCCOCCC(=O)Nc4cccc5c4C(=O)N(C4CCC(=O)NC4=O)C5=O)CC3)c(C(F)(F)F)c2)cc1C#Cc1cnc2[nH]ncc2c1 (stereo not drawn) [7i, 1-(4-(4-(3-((1H-Pyrazolo[3,4-b]pyridin-5-yl)ethynyl)-4-methylbenzamido)-2-(trifluoromethyl)benzyl)piperazin-1-yl)-N-(2-(2,6-dioxopiperidin-3-yl)-1,3-dioxoisoindolin-4-yl)-3,6,9,12-tetraoxapentadecan-15-amide]	−22.44%	−19.45%	11.4 ± 7.3 nM	19.9 ± 4.2 nM	95.4 ± 37.4 nM			
Cc1ccc(C(=O)Nc2ccc(CN3CCN(CCCCCCCCC(=O)Nc4cccc5c4C(=O)N(C4CCC(=O)NC4=O)C5=O)CC3)c(C(F)(F)F)c2)cc1C#Cc1cnc2[nH]ncc2c1 (stereo not drawn) [7p, 3-((1H-Pyrazolo[3,4-b]pyridin-5-yl)ethynyl)-N-(4-((4-(9-((2-(2,6-dioxopiperidin-3-yl)-1,3-dioxoisoindolin-4-yl)amino)-9-oxononyl)piperazin-1-yl)methyl)-3-(trifluoromethyl)phenyl)-4-methylbenzamide]	3.61%	63.47%	14 ± 4.5 nM	4.5 nM	21.8 ± 8.3 nM			
Cc1ccc(C(=O)Nc2ccc(CN3CCN(CCOCCOCCC(=O)NC45CC6CC(CC(C6)C4)C5)CC3)c(C(F)(F)F)c2)cc1C#Cc1cnc2[nH]ncc2c1 [7f, 3-((1H-Pyrazolo[3,4-b]pyridin-5-yl)ethynyl)-N-(4-((4-(2-(2-(3-(adamantan-1-ylamino)-3-oxopropoxy)ethoxy)ethyl)piperazin-1-yl)methyl)-3-(trifluoromethyl)phenyl)-4-methylbenzamide]	−5.26%	11.72%	> 10000 nM	> 10000 nM	> 10000 nM			
Cc1ccc(C(=O)Nc2ccc(CN3CCN(CCOCCOCCOCCOCCOCCC(=O)Nc4cccc5c4C(=O)N(C4CCC(=O)NC4=O)C5=O)CC3)c(C(F)(F)F)c2)cc1C#Cc1cnc2[nH]ncc2c1 (stereo not drawn) [7j, 1-(4-(4-(3-((1H-Pyrazolo[3,4-b]pyridin-5-yl)ethynyl)-4-methylbenzamido)-2-(trifluoromethyl)benzyl)piperazin-1-yl)-N-(2-(2,6-dioxopiperidin-3-yl)-1,3-dioxoisoindolin-4-yl)-3,6,9,12,15-pentaoxaoctadecan-18-amide]	−23.27%	21.17%	2.8 ± 0.4 nM	14.3 ± 0.3 nM	60.1 ± 0.3 nM			
Cc1ccc(C(=O)Nc2ccc(CN3CCN(CCOCCOCCOCCOCCOCCOCCC(=O)Nc4cccc5c4C(=O)N(C4CCC(=O)NC4=O)C5=O)CC3)c(C(F)(F)F)c2)cc1C#Cc1cnc2[nH]ncc2c1 (stereo not drawn) [7k, 1-(4-(4-(3-((1H-Pyrazolo[3,4-b]pyridin-5-yl)ethynyl)-4-methylbenzamido)-2-(trifluoromethyl)benzyl)piperazin-1-yl)-N-(2-(2,6-dioxopiperidin-3-yl)-1,3-dioxoisoindolin-4-yl)-3,6,9,12,15,18-hexaoxahenicosan-21-amide]	19.38%	25.53%	10.5 ± 0.5 nM	107 ± 24.9 nM	306 ± 69.3 nM			
Cc1ccc(C(=O)Nc2ccc(CN3CCN(C)CC3)c(C(F)(F)F)c2)cc1C#Cc1cnc2[nH]ncc2c1 [GZD824, reference compound]	2.59%	20.62%	1.6 ± 0.7 nM	6.8 ± 5.3 nM	31 ± 11.7 nM			
Cc1ccc(C(=O)Nc2ccc(CN3CCN(CCCCCC(=O)Nc4cccc5c4C(=O)N(C4CCC(=O)NC4=O)C5=O)CC3)c(C(F)(F)F)c2)cc1C#Cc1cnc2[nH]ncc2c1 (stereo not drawn) [7n, 3-((1H-Pyrazolo[3,4-b]pyridin-5-yl)ethynyl)-N-(4-((4-(6-((2-(2,6-dioxopiperidin-3-yl)-1,3-dioxoisoindolin-4-yl)amino)-6-oxohexyl)piperazin-1-yl)methyl)-3-(trifluoromethyl)phenyl)-4-methylbenzamide]	21.64%	30.39%	2.1 ± 0.1 nM	4.2 ± 0.3 nM	33.4 ± 1.6 nM			
